Experimental data taken from ChEMBL document CHEMBL1149065, “Synthesis and structure-activity relationships of cytotoxic 7-hydroxy sterols” (J Nat Prod, 1994).

How the values were obtained:
[1] = test system: Vero; assay: Cytotoxicity against african green monkey Vero cells; type: cell-based; settings: Chlorocebus sabaeus
[2] = test system: Saccharomyces cerevisiae; assay: Antifungal activity against Saccharomyces cerevisiae RS 322YK (rad 52Y) assessed as DNA damaging activity; type: functional, organism-based
Procedure, shortened: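 Growth inhibition of the rad 52 mutant strain RS322YK of *Saccharomyces cerevisiae*, measured as a zone of inhibition. Activity is reported as IC₁₂, the concentration giving a 12 mm diameter inhibition zone, in µg/ml. Sterols were also tested against the wild-type RAD⁺ strain.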

Row | SMILES | IC50 [1] [µM] | IC12 [2] [µg/mL]
1 | C=C(CC[C@@H](C)[C@H]1CC[C@H]2[C@@H]3[C@@H](O)C=C4C[C@@H](O)CC[C@]4(C)[C@H]3CC[C@]12C)C(C)C | 31 | > 8000
2 | C=C(CC[C@@H](C)[C@H]1CC[C@H]2[C@@H]3CC=C4C[C@@H](O)CC[C@]4(C)[C@H]3CC[C@]12C)C(C)C | – | > 8000
3 | C=C(CC[C@@H](C)[C@H]1CC[C@H]2[C@@H]3[C@H](O)C=C4C[C@@H](O)CC[C@]4(C)[C@H]3CC[C@]12C)C(C)C | 58 | 7
4 | CC(C)[C@@]1(CC[C@@H](C)[C@H]2CC[C@H]3[C@@H]4[C@@H](O)C=C5C[C@@H](O)CC[C@]5(C)[C@H]4CC[C@]23C)CO1 | 16 | > 8000
5 | CC(C)C(=O)CC[C@@H](C)[C@H]1CC[C@H]2[C@@H]3[C@H](O)C=C4C[C@@H](O)CC[C@]4(C)[C@H]3CC[C@]12C | 9.9 | 14
6 | CC(C)C(=O)CC[C@@H](C)[C@H]1CC[C@H]2[C@@H]3[C@@H](O)C=C4C[C@@H](O)CC[C@]4(C)[C@H]3CC[C@]12C | 21 | > 500
7 | CC(C)[C@@]1(CC[C@@H](C)[C@H]2CC[C@H]3[C@@H]4CC=C5C[C@@H](O)CC[C@]5(C)[C@H]4CC[C@]23C)CO1 | – | > 8000
8 | CC(C)C(=O)CC[C@@H](C)[C@H]1CC[C@H]2[C@@H]3CC=C4C[C@@H](O)CC[C@]4(C)[C@H]3CC[C@]12C | – | > 8000
9 | CC(C)[C@@]1(CC[C@@H](C)[C@H]2CC[C@H]3[C@@H]4[C@H](O)C=C5C[C@@H](O)CC[C@]5(C)[C@H]4CC[C@]23C)CO1 | > 100 | 0.2
